Data reported in ChEMBL document CHEMBL4266034, “LC-MS-Guided Isolation of Insulin-Secretion-Promoting Monoterpenoid Carbazole Alkaloids from Murraya microphylla” (J Nat Prod, 2018).

What was measured:
[1] = Induction of insulin secretion in syrian hamster HIT-T15 cells at 40 uM after 1 hr by HTRF assay relative to control; format: functional, Mesocricetus auratus
In short: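 HIT-T15 hamster pancreatic islet cells were exposed to test compounds at 40 μM, with gliclazide at 100 μM as the positive control. Insulin secretion is expressed relative to untreated control cells. The procedure follows an earlier report. Each experiment was performed three times, and significance was taken at p < 0.01.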

[2] = Cytotoxicity against syrian hamster HIT-T15 cells assessed as decrease in cell viability at 40 uM by MTT assay; format: cell-based, Mesocricetus auratus

Row | SMILES | fold change (FC) [1] | Activity [2]
1 | CC(C)=CCCC1(C)C=Cc2c(c(C)cc3c2[nH]c2cc(OC4(C(C)C)CC=C(C)CC4)ccc23)O1 (centres undefined) | 1.9 - 3.1 | Non-Toxic
2 | Cc1cc2c([nH]c3c([C@@]4(C)CC[C@@]5(C(C)C)C[C@H]54)c(O)ccc32)c2c1OC(C)(C)C=C2 | 1.9 - 3.1 | Non-Toxic
3 | CC1=C[C@@H](c2c(O)ccc3c2[nH]c2c4c(c(C)cc23)OC(C)(C)C=C4)[C@H](C(C)C)CC1 | 1.9 - 3.1 | Non-Toxic
4 | CC(C)=CCC[C@]1(C)C=Cc2c(c(C)cc3c2[nH]c2c([C@@]4(C)CC[C@@]5(C(C)C)C[C@H]54)c(O)ccc23)O1 | 1.9 - 3.1 | Non-Toxic
5 | COc1cc2c([nH]c3c4c(c(C)cc32)OC(C)(C)C=C4)c([C@@]2(C)CC[C@@]3(C(C)C)C[C@H]32)c1O | 1.9 - 3.1 | Non-Toxic
6 | COc1cc2c(cc1OC(C)(C)[C@@H]1CC=C(C)CC1)[nH]c1c3c(c(C)cc12)OC(C)(C)C=C3 | 1.9 - 3.1 | Non-Toxic
7 | CC1=CCC(Oc2ccc3c(c2)[nH]c2c4c(c(C)cc23)OC(C)(C)C=C4)(C(C)C)CC1 (centres undefined) | 1.9 - 3.1 | Non-Toxic
8 | Cc1cc2c([nH]c3c([C@]4(C)CC[C@@]5(C(C)C)C[C@H]54)c(O)ccc32)c2c1OC(C)(C)C=C2 | 1.9 - 3.1 | Non-Toxic
9 | CC(C)=CCC[C@]1(C)C=Cc2c(c(C)cc3c2[nH]c2c([C@@H]4C=C(C)CC[C@H]4C(C)C)c(O)ccc23)O1 | 1.9 - 3.1 | Non-Toxic
10 | COc1cc2c(cc1OC1(C(C)C)CC=C(C)CC1)[nH]c1c3c(c(C)cc12)OC(C)(C)C=C3 (centres undefined) | 1.9 - 3.1 | Non-Toxic
11 | COc1cc2c([nH]c3c4c(c(C)cc32)OC(C)(C)C=C4)c([C@]2(C)CC[C@@]3(C(C)C)C[C@H]32)c1O | 1.9 - 3.1 | Non-Toxic
12 | COc1cc2c([nH]c3c4c(c(C)cc32)OC(C)(C)C=C4)c([C@@H]2C=C(C)CC[C@H]2C(C)C)c1O | 1.9 - 3.1 | Non-Toxic
